Experimental findings from ChEMBL document CHEMBL1150822, “Additional bioactive Lyso-PAF congeners from the sponge Spirastrella abata” (J Nat Prod, 2001) are described below.

≈ marks a conversion by molar mass, not a printed value. Calls of active or inactive are those of the source. No cut-off for these calls is given here.

The test system of one assay is SK-OV-3. Kind of assay: Cytotoxicity against human SKOV3 cells after 48 hrs by SRB assay. The assay is classed as functional. As to conditions: SK-OV-3, 48 h, read-out: ED50 (the source's name). The method, boiled down: (§1)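 Rapidly growing cells were harvested and seeded at (1-2) × 10^4 cells/well, then preincubated for 24 h. Compounds dissolved in culture medium were added in triplicate, and cells were incubated for 48 h at 37 °C under 5% CO2. Cells were fixed with cold TCA and stained with 0.4% SRB in 1% acetic acid. Bound dye was solubilized in 10 mM unbuffered Tris base and absorbance read at 520 nm.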

The subject of a further assay is HCT-15. Nature of the assay: Cytotoxicity against human HCT15 cells after 48 hrs by SRB assay. As to conditions: HCT-15, 48 h, read-out: ED50 (the source's name). Format: functional. The method, boiled down: as §1
Another assay relates to XF498. Kind of assay: Cytotoxicity against human XF498 cells after 48 hrs by SRB assay. As to conditions: XF498, 48 h, read-out: ED50 (the source's name). Format: functional. In short, it runs like this: as §1
Background: The SRB assay estimates cell density from bound dye.

For a further assay, the system named is A549. Nature of the assay: Cytotoxicity against human A549 cells after 48 hrs by SRB assay. The assay is classed as functional. As to conditions: A549, 48 h, read-out: ED50 (the source's name). The method, boiled down: as §1
The subject of another assay is Chang. Nature of the assay: (§2) Inhibition of cholesterol biosynthesis in human Chang cells. The assay is classed as functional, cell-based.
The subject of a further assay is SK-MEL-2 (Homo sapiens). Kind of assay: Cytotoxicity against human SK-MEL-2 cells after 48 hrs by SRB assay. The following applies: SK-MEL-2, 48 h, read-out: ED50 (the source's name).
A short description of assay [1]: as §2. Format: functional, cell-based.

As to `CCCCCCCCCCCCCCC(COC[C@H](O)COP(=O)([O-])OCC[N+](C)(C)C)OC` (some centres undefined), the EC50 came out at 5.7 µg/mL (≈ 11.1 µM) in the assay on SK-OV-3; 5 µg/mL (≈ 9.77 µM) in the assay on HCT-15; 4.5 µg/mL (≈ 8.79 µM) with XF498; 5.8 µg/mL (≈ 11.3 µM) with A549; 5.2 µg/mL (≈ 10.2 µM) with SK-MEL-2 (Homo sapiens). In addition, in the assay on Chang, the outcome was inactive.

In general, IC50 refers to the concentration that gives 50% inhibition. In the case of `CCCCCCCCCCCC/C=C\CCOC[C@H](O)COP(=O)([O-])OCC[N+](C)(C)C`, the EC50 with SK-OV-3, with HCT-15, in the assay on XF498, with A549 and in the assay on SK-MEL-2 (Homo sapiens) was over 30 µg/mL in each case. This compound also registered an IC50 in assay [1] of 102 µg/mL (≈ 213 µM).

In the case of `CCCCCCCCCCC/C=C\CC(COC[C@H](O)COP(=O)([O-])OCC[N+](C)(C)C)OC` (some centres undefined), the EC50 in the assay on SK-OV-3 amounted to 5.9 µg/mL (≈ 11.6 µM); in the assay on HCT-15, 3.7 µg/mL (≈ 7.26 µM); in the assay on XF498 it was 4 µg/mL (≈ 7.85 µM); in the assay with A549, 6.3 µg/mL (≈ 12.4 µM); in the assay with SK-MEL-2 (Homo sapiens), 3.8 µg/mL (≈ 7.46 µM).

`CCCCCCCCCCC/C=C\CCCOC[C@H](O)COP(=O)([O-])OCC[N+](C)(C)C`: the EC50 with SK-OV-3, in the assay with HCT-15, in the assay on XF498, in the assay with A549 and with SK-MEL-2 (Homo sapiens) was over 30 µg/mL throughout. The same compound displayed an IC50 in assay [1] of 118 µg/mL (≈ 246 µM).

Take `COc1cccc2c1C(=O)c1c(O)c3c(c(O)c1C2=O)C[C@@](O)(C(=O)CO)C[C@@H]3O[C@H]1C[C@H](N)[C@H](O)[C@H](C)O1` [DOXORUBICIN]: the EC50 with SK-OV-3 was 0.11 µg/mL (≈ 0.202 µM); in the assay on HCT-15, 0.04 µg/mL (≈ 0.0736 µM); in the assay with XF498, 0.08 µg/mL (≈ 0.147 µM); in the assay with A549, 0.02 µg/mL (≈ 0.0368 µM); in the assay with SK-MEL-2 (Homo sapiens) it was 0.02 µg/mL (≈ 0.0368 µM).

For `CCCCCCCCCCCCCCCCOC[C@@H](O)COP(=O)([O-])OCC[N+](C)(C)C`, the EC50 in the assay on SK-OV-3 came to 4.9 µg/mL (≈ 10.2 µM); with HCT-15 it was 5.4 µg/mL (≈ 11.2 µM); with XF498, 4.9 µg/mL (≈ 10.2 µM); in the assay on A549, 5.5 µg/mL (≈ 11.4 µM); in the assay with SK-MEL-2 (Homo sapiens), 5.4 µg/mL (≈ 11.2 µM). In addition, the outcome with Chang was inactive.
